Test results reported in ChEMBL document CHEMBL4406880, “Design, synthesis, and bioactivity of dihydropyrimidine derivatives as kinesin spindle protein inhibitors” (Bioorg Med Chem, 2019).

Key:
Type in all cases: functional
[1] = test system: HCC 2998; assay: Growth inhibition of human HCC2998 cells incubated for 48 hrs by sulforhodamine B assay; details: HCC 2998, 48 h
Summary of the method: (§1)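 NCI-60 five-dose mode: five tenfold dilutions (0.01, 0.1, 1, 10, 100 µM) are applied for 48 h to cells in RPMI 1640 with 5% FBS at 37 °C. Endpoint is TCA fixation with sulforhodamine B read at 515 nm. % growth comes from the 0 h and control absorbances. GI50 is the concentration giving a 50% reduction in net cell growth.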

[2] = test system: SNB-75; assay: Growth inhibition of human SNB75 cells assessed as cell viability at 0.001 uM incubated for 48 hrs by sulforhodamine B assay relative to control; details: SNB-75, 48 h, read-out: Activity
[3] = test system: SNB-19; assay: Growth inhibition of human SNB19 cells incubated for 48 hrs by sulforhodamine B assay; details: SNB-19, 48 h
Summary of the method: (§2)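 NCI-60 five-dose SRB assay. Cells were exposed for 48 h to tenfold dilutions of 0.01, 0.1, 1, 10 and 100 µM, in RPMI 1640 with 5% FBS. Plates fixed with TCA at the time of drug addition served as the time-zero reference. GI50 is the concentration giving a 50% reduction in net growth. TGI is total growth inhibition. LC50 is a net 50% loss of the initial cells.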

[4] = test system: OVCAR-4; assay: Growth inhibition of human OVCAR4 cells assessed as cell viability at 1 uM incubated for 48 hrs by sulforhodamine B assay; details: OVCAR-4, 48 h, read-out: Activity
[5] = test system: KM12; assay: Growth inhibition of human KM12 cells assessed as cell viability at 100 uM incubated for 48 hrs by sulforhodamine B assay; details: KM12, 48 h, read-out: Activity
[6] = test system: NCI-H226; assay: Growth inhibition of human NCI-H226 cells incubated for 48 hrs by sulforhodamine B assay; details: NCI-H226, 48 h
Summary of the method: (§3)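 NCI-60 five-dose SRB assay in RPMI 1640 with 5% FBS, 37 °C, 5% CO2. Compound given at five tenfold dilutions, 0.01–100 µM, for 48 h. Adherent cells fixed with TCA, suspension cells with 16% final TCA. Bound SRB read at 515 nm and growth calculated against time-zero and untreated controls. GI50 taken from dose–response curves as the concentration giving a 50% decrease in net cell growth.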

[7] = test system: CCRF-CEM; assay: Growth inhibition of human CCRF-CEM cells assessed as cell viability at 1 uM incubated for 48 hrs by sulforhodamine B assay; details: read-out: Activity
[8] = test system: PC-3; assay: Growth inhibition of human PC3 cells assessed as cell viability at 0.001 uM incubated for 48 hrs by sulforhodamine B assay relative to control; details: PC-3, 48 h, read-out: Activity
[9] = test system: LOX IMVI; assay: Growth inhibition of human LOXIMVI cells incubated for 48 hrs by sulforhodamine B assay; summary of the method: as §3
[10] = test system: NCI-H23; assay: Growth inhibition of human NCI-H23 cells assessed as cell viability at 0.001 uM incubated for 48 hrs by sulforhodamine B assay relative to control; details: NCI-H23, 48 h, read-out: Activity
[11] = test system: UACC-62; assay: Growth inhibition of human UACC62 cells incubated for 48 hrs by sulforhodamine B assay; details: UACC-62, 48 h; summary of the method: as §2
[12] = test system: HCT-116; assay: Growth inhibition of human HCT116 cells assessed as cell viability at 100 uM incubated for 48 hrs by sulforhodamine B assay; details: HCT-116, 48 h, read-out: Activity
[13] = test system: T47D; assay: Growth inhibition of human T47D cells assessed as cell viability at 0.1 uM incubated for 48 hrs by sulforhodamine B assay; details: read-out: Activity
[14] = test system: A498; assay: Growth inhibition of human A498 cells assessed as cell viability at 1 uM incubated for 48 hrs by sulforhodamine B assay; details: A498, 48 h, read-out: Activity; summary of the method: as §1
[15] = test system: MCF7; assay: Growth inhibition of human MCF7 cells incubated for 48 hrs by sulforhodamine B assay; details: MCF7, 48 h; summary of the method: as §3
[16] = test system: 786-0; assay: Growth inhibition of human 786-0 cells assessed as cell viability at 0.001 uM incubated for 48 hrs by sulforhodamine B assay relative to control; details: 786-0, 48 h, read-out: Activity
[17] = test system: MDA-MB-468; assay: Growth inhibition of human MDA-MB-468 cells assessed as cell viability at 0.1 uM incubated for 48 hrs by sulforhodamine B assay; details: MDA-MB-468, 48 h, read-out: Activity
[18] = test system: NCI/ADR-RES; assay: Growth inhibition of human NCI/ADR-RES cells incubated for 48 hrs by sulforhodamine B assay; summary of the method: as §3
[19] = test system: SK-OV-3; assay: Growth inhibition of human SKOV3 cells incubated for 48 hrs by sulforhodamine B assay; details: SK-OV-3, 48 h; summary of the method: as §2
[20] = test system: SNB-75; assay: Growth inhibition of human SNB75 cells assessed as cell viability at 100 uM incubated for 48 hrs by sulforhodamine B assay; details: SNB-75, 48 h, read-out: Activity
[21] = test system: DU-145; assay: Growth inhibition of human DU145 cells assessed as cell viability at 0.001 uM incubated for 48 hrs by sulforhodamine B assay relative to control; details: DU-145, 48 h, read-out: Activity
[22] = test system: TK-10; assay: Growth inhibition of human TK10 cells incubated for 48 hrs by sulforhodamine B assay; details: TK-10, 48 h; summary of the method: as §2
[23] = read-out: LC50 (the source's name)
[24] = read-out: pLC50 (the source's name) (converted)

## CC1=C(C(=O)OCc2ccccc2)C(c2ccc3c(c2)OCO3)n2c(nc3ccccc32)N1 (racemic)
[1]; read-out: GI50
  GI50: 11 µM
[1]; read-out: LC50
  LC50: > 100 µM
[1]; read-out: TGI
  TGI: > 100 µM
[1]; read-out: pGI50 (converted)
  GI50: 11 µM
[1]; read-out: pLC50 (converted)
  LC50: > 100 µM
[1]; read-out: pTGI
  TGI: > 100 µM
[2]
  viability at 0.001 µM: 61%
[3]; read-out: GI50
  GI50: 0.56 µM
[3]; [23]
  CC50: > 100 µM
[3]; read-out: TGI
  TGI: > 100 µM
[3]; read-out: pGI50 (converted)
  GI50: 0.562 µM
[3]; [24]
  CC50: > 100 µM
[3]; read-out: pTGI
  TGI: > 100 µM
[4]
  viability at 1 µM: 61%
[5]
  viability at 100 µM: 18%
[6]; read-out: GI50
  GI50: > 100 µM
[6]; read-out: LC50
  LC50 (concentration killing 50% of starting cells): > 100 µM
[6]; read-out: TGI
  TGI: > 100 µM
[6]; read-out: pGI50 (converted)
  GI50: > 100 µM
[6]; read-out: pLC50 (converted)
  LC50 (concentration killing 50% of starting cells): > 100 µM
[6]; read-out: pTGI
  TGI: > 100 µM
[7]
  viability at 1 µM: 19%
[8]
  viability at 0.001 µM: 89%
[9]; read-out: GI50
  GI50: 0.55 µM
[9]; read-out: LC50
  LC50: > 100 µM
[9]; read-out: TGI
  TGI: > 100 µM
[9]; read-out: pGI50 (converted)
  GI50: 0.55 µM
[9]; read-out: pLC50 (converted)
  LC50: > 100 µM
[9]; read-out: pTGI
  TGI: > 100 µM
[10]
  viability at 0.001 µM: 93%
[11]; read-out: GI50
  GI50: 0.38 µM
[11]; [23]
  CC50: > 100 µM
[11]; read-out: TGI
  TGI: > 100 µM
[11]; read-out: pGI50 (converted)
  GI50: 0.38 µM
[11]; [24]
  CC50: > 100 µM
[11]; read-out: pTGI
  TGI: > 100 µM
[12]
  viability at 100 µM: 18%
[13]
  viability at 0.1 µM: 93%
[14]
  viability at 1 µM: 15%
[15]; read-out: GI50
  GI50: 0.32 µM
[15]; [23]
  CC50: > 100 µM
[15]; read-out: TGI
  TGI: > 100 µM
[15]; read-out: pGI50 (converted)
  GI50: 0.316 µM
[15]; [24]
  CC50: > 100 µM
[15]; read-out: pTGI
  TGI: > 100 µM
[16]
  viability at 0.001 µM: 94%
[17]
  viability at 0.1 µM: 94%
[18]; read-out: GI50
  GI50: 0.33 µM
[18]; [23]
  CC50: > 100 µM
[18]; read-out: TGI
  TGI: > 100 µM
[18]; read-out: pGI50 (converted)
  GI50: 0.331 µM
[18]; [24]
  CC50: > 100 µM
[18]; read-out: pTGI
  TGI: > 100 µM
[19]; read-out: GI50
  GI50: 0.47 µM
[19]; [23]
  CC50: > 100 µM
[19]; read-out: TGI
  TGI: > 100 µM
[19]; read-out: pGI50 (converted)
  GI50: 0.468 µM
[19]; [24]
  CC50: > 100 µM
[19]; read-out: pTGI
  TGI: > 100 µM
[20]
  viability at 100 µM: -24%
[21]
  viability at 0.001 µM: 102%
[22]; read-out: GI50
  GI50: > 100 µM
[22]; [23]
  CC50: > 100 µM
[22]; read-out: TGI
  TGI: > 100 µM
[22]; read-out: pGI50 (converted)
  GI50: > 100 µM
[22]; [24]
  CC50: > 100 µM
[22]; read-out: pTGI
  TGI: > 100 µM
